Test results reported in PMC4830347 (Journal of the American Chemical Society, 2016).

Key:
HeLa cells = assay: MTT cell viability assay, HeLa cells; format: cell-based
Summary of the method: (§1)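 HeLa or Saos-2 cells seeded at 1 × 10^4 cells/well and incubated 48 h with test compound in culture medium (200, 300, 400 μM) before MTT read-out; IC50 after 48 h. Inhibitor experiments used test compound at 500 μM for 48 h with or without l-Phe (3 mM) or levamisole (1 mM). Separately, exogenous ALP (5 U/mL) was added together with test compound.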

Saos-2 cells = assay: MTT cell viability assay, Saos-2 cells; format: cell-based; conditions: Saos-2, six precursors 500 μM, 48 h
Summary of the method: as §1

SMILES	rescue of precursor-treated cells by TNAP inhibitor (HeLa cells; HeLa, six precursors 500 μM, inhibitor 1 mM, 48 h)	rescue of precursor-treated cells by TNAP inhibitor (Saos-2 cells; inhibitor 1 mM)	cell compatibility (HeLa cells; 3 mM, cell culture)	rescue of precursor-treated cells by PLAP inhibitor (Saos-2 cells; L-Phe 3 mM)
c1ccc(C2CN3CCSC3=N2)cc1 (single isomer, unassigned; (-)) [(−)-tetramisole]	hardly rescues HeLa cells	significantly increases the cell viability		
N[C@@H](Cc1ccccc1)C(=O)O [L-Phe, L-phenylalanine]			cell compatible	hardly rescue the Saos-2 cells at all
